Published values gathered from unrelated publications.
Each line is one published result; the experiments were not run side by side.
Target: Serine/threonine-protein kinase PLK1 (PLK1, Homo sapiens, UniProt P53350)

With CS(=O)(=O)NCC[C@H](NC(=O)c1cncc2c1cnn2-c1ccc(F)cc1)c1ccnc(S(C)(=O)=O)c1 the remaining binding was 100% (cell-free assay; competition with immobilised ligand; 1 µM).
CCN1CCN(Cc2ccc(C(=O)Nc3ccc(C)c(Oc4ccc5c(c4)CC(=O)N5)c3)cc2C(F)(F)F)CC1 gave a remaining binding of 100% (binding; competition with immobilised ligand; 1 µM).
For CN(c1nccc(-c2cnn3ncccc23)n1)C1CC1, the remaining binding was 100% (binding; 1 µM).
The remaining binding of O=C(NCC1CCOCC1)c1n[nH]cc1NC(=O)c1c(F)cccc1F is reported as 90% (binding; competition with immobilised ligand; 1 µM).
With Cc1cnc(Nc2ccc(C(=O)N3CCC(N4CCCC4)CC3)cc2)nc1-c1cc2ccccc2s1 the remaining binding was 37% (binding; competition with immobilised ligand; 1 µM).
CC1CCCN1c1nccc(-c2cnn3ncccc23)n1 (centres unmarked) has a remaining binding of 100% (binding; 1 µM).
O=C(NCCCN1CCOCC1)c1ccc(Nc2nccc(-c3cc4ccccc4s3)n2)cc1 has a remaining binding of 77% (binding; competition with immobilised ligand; 1 µM).
With CO[C@@H](C)c1c(Nc2ccc([C@@H](N(C)C(=O)C3CCS(=O)(=O)CC3)C(F)(F)F)cc2)cnc2cc(Cl)nn12 the remaining binding was 87% (cell-free assay; competition with immobilised ligand; 1 µM).
For FC(F)(F)Oc1cccc(-c2cnc3ccc(-c4ccncc4)nn23)c1, the remaining binding was 93% (cell-free assay; competition with immobilised ligand; 5 µM).
With Cc1c(C(=O)O)cc(-c2ccc(C3CCNCC3)cc2)c2ccc(-c3ccc(C(F)(F)F)cc3)cc12 the remaining binding was 94% (binding; competition with immobilised ligand; 1 µM).
The remaining binding of COc1cnc(Nc2cccc(S(N)(=O)=O)c2)nc1N1CCN(c2ccccc2)C(=O)C1 is reported as 80% (binding; competition with immobilised ligand; 1 µM).
The remaining binding of CN(C(=O)c1ccccc1)c1cc(N(C)c2ccc3c(c2)CCc2ccc(C(=O)NCCN4CCOCC4)cc2C3=O)ccc1F is reported as 100% (cell-free assay; competition with immobilised ligand; 1 µM).
C[C@H]1CCN(c2nccc(-c3cnn4ncccc34)n2)C1 gave a remaining binding of 100% (binding; 1 µM).
CC(C)(C)c1ccc(-c2nc(CBr)nn2-c2cccc(O)c2)cc1 gave a remaining binding of 84% (cell-free assay; competition with immobilised ligand; 10 µM).
C[C@H](c1cccc(C#N)c1)n1cc(Cl)cc(C(N)=O)c1=N gave a remaining binding of 89% (cell-free assay; competition with immobilised ligand; 1 µM).
N[C@@H]1CCN(c2nccc(-c3cnn4ncccc34)n2)C1 gave a remaining binding of 100% (binding; 1 µM).
The remaining binding of O=C(c1ccc(Nc2ncc(Cl)c(-c3cc4ccccc4s3)n2)cc1)N1CCC(N2CCCC2)CC1 is reported as 57% (binding; competition with immobilised ligand; 1 µM).
CC1=C(C#N)C(c2ccc3c(c2)c(NC(=O)c2ccccc2C)nn3C)C(C#N)=C(C)N1 gave a remaining binding of 85% (cell-free assay; competition with immobilised ligand; 1 µM).
C[C@@H]1CN(c2ccc3ncc(-c4ccc5[nH]nc(C6CC6)c5c4)n3n2)C[C@H](C)O1 has a remaining binding of 97% (binding; competition with immobilised ligand; 50 nM).
For CNC(=O)c1ccccc1Nc1cc(Nc2ccc(N3CCOCC3)cc2OC)ncc1C(F)(F)F, the remaining binding was < 10% (binding; competition with immobilised ligand; 1 µM).
With CCC(=O)N[C@@H]1CC[C@H](C(=O)N(C)c2ccc(-c3nc4ccccc4o3)cc2)C1 the remaining binding was 95% (cell-free assay; competition with immobilised ligand; 1 µM).
With CN(CCCC(F)(F)F)c1nccc(-c2cnn3ncccc23)n1 the remaining binding was 84% (binding; 1 µM).
For COc1cnc(Nc2cccc(S(N)(=O)=O)c2)nc1N1CCN(c2ccccc2)CC1, the remaining binding was 79% (binding; competition with immobilised ligand; 1 µM).
CN(C)c1nccc(-c2cnc3ncccn23)n1 gave a remaining binding of 69% (binding; 1 µM).
With c1ccc(N2CCN(Cc3nc4ccccc4[nH]3)CC2)nc1 the remaining binding was 100% (binding; competition with immobilised ligand; 1 µM).
With C[C@@H](c1ccc(-n2cnc3c(N)ncnc32)cc1)N1CCc2nn(C)c(Cc3ccccc3)c2C1=O the remaining binding was 86% (binding; competition with immobilised ligand; 0.1 µM).
